Source: paper PMC3356098 (Frontiers in Endocrinology, 2012)

Biological target: RXFP2 (Homo sapiens, UniProt Q8WXD0)
Type: cell-based
Details: for agonist/antagonist character at RXFP2 (in words): cAMP reporter gene assay
Method in brief: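 HEK-293T cells were co-transfected in 96-well format with RXFP2 and a pCRE–β-galactosidase reporter plasmid. They were exposed to increasing concentrations of test peptide for 6 h, then the medium was aspirated and the cells frozen at −80°C overnight before β-galactosidase was measured. Signals were normalised to the maximal native INSL3 response. Triplicates were run in three experiments, with pEC50 from a variable-slope sigmoidal fit.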

Sequence of RXFP2 (Q8WXD0 whole entry): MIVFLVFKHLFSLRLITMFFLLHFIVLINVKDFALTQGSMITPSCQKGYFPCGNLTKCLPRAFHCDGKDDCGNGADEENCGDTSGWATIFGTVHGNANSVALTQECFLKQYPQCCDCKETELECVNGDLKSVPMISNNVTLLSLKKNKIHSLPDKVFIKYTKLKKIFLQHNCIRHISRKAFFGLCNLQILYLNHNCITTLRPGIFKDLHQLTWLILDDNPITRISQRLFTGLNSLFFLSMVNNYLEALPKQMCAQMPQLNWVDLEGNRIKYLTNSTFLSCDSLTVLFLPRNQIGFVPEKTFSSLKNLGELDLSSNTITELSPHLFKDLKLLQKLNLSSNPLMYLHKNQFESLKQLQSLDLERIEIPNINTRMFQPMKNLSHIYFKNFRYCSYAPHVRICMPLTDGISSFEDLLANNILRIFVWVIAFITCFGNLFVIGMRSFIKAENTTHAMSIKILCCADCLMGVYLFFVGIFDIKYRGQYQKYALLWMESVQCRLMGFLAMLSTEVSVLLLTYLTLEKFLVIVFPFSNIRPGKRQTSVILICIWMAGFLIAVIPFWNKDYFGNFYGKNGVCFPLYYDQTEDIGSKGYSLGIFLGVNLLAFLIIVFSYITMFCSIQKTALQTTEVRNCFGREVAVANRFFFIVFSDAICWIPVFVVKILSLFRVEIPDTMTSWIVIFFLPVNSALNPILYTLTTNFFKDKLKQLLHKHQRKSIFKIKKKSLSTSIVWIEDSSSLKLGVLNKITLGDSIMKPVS

agonist/antagonist character at RXFP2 (in words) | ability to stimulate cAMP activity in RXFP2 expressing cells (in concentrations up to 1 μM) | Structure (SMILES)
partial agonist |  | CSCC[C@H](NC(=O)[C@H](CCC(=O)O)NC(=O)[C@@H]1CCCN1C(=O)[C@@H](NC(=O)[C@@H]1CCCN1)[C@@H](C)O)C(=O)N[C@@H](CCCNC(=N)N)C(=O)N[C@@H](CCC(=O)O)C(=O)N[C@@H](CCCCN)C(=O)N[C@@H](CC(C)C)C(=O)N[C@H]1CSSC[C@@H]2NC(=O)[C@@H](NC(=O)[C@H](CCCCN)NC(=O)[C@H](CC(N)=O)NC(=O)[C@H](C)NC(=O)[C@H](CC(C)C)NC(=O)[C@H](C)NC(=O)[C@H](CO)NC(=O)[C@H](Cc3ccc(O)cc3)NC(=O)[C@H](CC(C)C)NC(=O)[C@@H]3CCC(=O)N3)CSSC[C@H](NC(=O)CNC(=O)[C@H](C(C)C)NC(=O)[C@H](Cc3c[nH]cn3)NC2=O)C(=O)N[C@@H]([C@@H](C)O)C(=O)N[C@@H](CCCCN)C(=O)N[C@@H](CCCNC(=N)N)C(=O)N[C@@H](CO)C(=O)N[C@@H](CC(C)C)C(=O)N[C@@H](C)C(=O)N[C@@H](CCCNC(=N)N)C(=O)N[C@@H](Cc2ccccc2)C(=O)N[C@H](C(=O)O)CSSC[C@@H](C(=O)NCC(=O)NCC(=O)N2CCC[C@H]2C(=O)N[C@@H](CCCNC(=N)N)C(=O)N[C@@H](Cc2c[nH]c3ccccc23)C(=O)N[C@@H](CO)C(=O)N[C@H](C(=O)N[C@@H](CCC(=O)O)C(=O)N[C@@H](C)C(=O)O)[C@@H](C)O)NC(=O)[C@H](C(C)C)NC(=O)[C@H](CCCNC(=N)N)NC(=O)[C@H](C(C)C)NC(=O)[C@H](CC(C)C)NC(=O)[C@H](C)NC(=O)[C@H](CCCNC(=N)N)NC(=O)[C@H](C(C)C)NC(=O)[C@H](Cc2ccccc2)NC(=O)[C@H](Cc2c[nH]cn2)NC(=O)[C@H](Cc2c[nH]cn2)NC(=O)CNC1=O [H2-A/INSL3-B]
high affinity antagonists | unable to stimulate cAMP | CSCC[C@H](NC(=O)[C@H](CCC(=O)O)NC(=O)[C@@H]1CCCN1C(=O)[C@@H](NC(=O)[C@@H]1CCCN1)[C@@H](C)O)C(=O)N[C@@H](CCCNC(=N)N)C(=O)N[C@@H](CCC(=O)O)C(=O)N[C@@H](CCCCN)C(=O)N[C@@H](CC(C)C)C(=O)N[C@H]1CSSC[C@@H]2NC(=O)[C@@H](NC(=O)[C@H](CC(C)C)NC(=O)[C@@H](NC(=O)[C@H](CCC(N)=O)NC(=O)[C@H](CC(C)C)NC(=O)[C@H](CC(=O)O)NC(=O)[C@@H]3CCC(=O)N3)[C@@H](C)O)CSSC[C@H](NC(=O)CNC(=O)[C@H](CC(=O)O)NC(=O)[C@H]([C@@H](C)O)NC2=O)C(=O)N[C@@H](CO)C(=O)N[C@@H](CCSC)C(=O)N[C@@H]([C@@H](C)O)C(=O)N[C@@H](CC(=O)O)C(=O)N[C@@H](CC(C)C)C(=O)N[C@@H](CO)C(=O)N[C@@H](C)C(=O)N[C@@H](CC(C)C)C(=O)N[C@H](C(=O)O)CSSC[C@@H](C(=O)NCC(=O)NCC(=O)N2CCC[C@H]2C(=O)N[C@@H](CCCNC(=N)N)C(=O)N[C@@H](Cc2c[nH]c3ccccc23)C(=O)N[C@@H](CO)C(=O)N[C@H](C(=O)N[C@@H](CCC(=O)O)C(=O)N[C@@H](C)C(=O)O)[C@@H](C)O)NC(=O)[C@H](C(C)C)NC(=O)[C@H](CCCNC(=N)N)NC(=O)[C@H](C(C)C)NC(=O)[C@H](CC(C)C)NC(=O)[C@H](C)NC(=O)[C@H](CCCNC(=N)N)NC(=O)[C@H](C(C)C)NC(=O)[C@H](Cc2ccccc2)NC(=O)[C@H](Cc2c[nH]cn2)NC(=O)[C@H](Cc2c[nH]cn2)NC(=O)CNC1=O [INSL5-A/INSL3-B]
